Reference: ChEMBL document CHEMBL4229351, “Design, synthesis and anticancer evaluation of novel spirobenzo[h]chromene and spirochromane derivatives with dual EGFR and B-RAF inhibitory activities” (Eur J Med Chem, 2018)

Key:
A549 = assay: Anticancer activity against human A549 cells assessed as reduction in cell viability after 96 hrs by MTT assay; format: functional, cell-based; conditions: A549, 96 h
Summary of the method: (§1)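 Cancer lines grown in RPMI with 10% FBS and 1% penicillin/streptomycin, 37 C, humidified 5% CO2. Cells exposed to test agents or vehicle in RPMI/10% FBS for 96 h; viability read by MTT; IC50 as mean ± S.D., n = 6.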

MCF7 = assay: Anticancer activity against human MCF7 cells assessed as reduction in cell viability after 96 hrs by MTT assay; format: functional, cell-based; conditions: MCF7, 96 h; summary of the method: as §1
HT-29 = assay: Anticancer activity against human HT-29 cells assessed as reduction in cell viability after 96 hrs by MTT assay; format: functional, cell-based; conditions: HT-29, 96 h; summary of the method: as §1
[1] = Cytotoxicity against human F180 cells assessed as reduction in cell viability after 96 hrs by MTT assay; format: cell-based; conditions: F180, 96 h
Summary of the method: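 F180 normal fibroblasts kept in MEM with 10% FBS and 1% penicillin/streptomycin at 37 C, humidified 5% CO2. Treated with test agents or vehicle in MEM/10% FBS for 96 h; viability by MTT; IC50 reported as mean ± S.D. (n = 6).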

Sus scrofa = species: Sus scrofa; assay: Inhibition of porcine brain tubulin polymerization assessed as tubulin polymerization level by measuring arbitary units at 3 uM by fluorescence analysis

SMILES: S=C(N/N=C1\CC2(CCCCC2)Oc2c1ccc1ccccc21)N1CCCCC1
- IC50 (A549): 11.4 µM
- IC50 (MCF7): 13.3 µM
- IC50 (HT-29): 6.77 µM

SMILES: O=C(N/N=C1\CC2(CCCCC2)Oc2c1ccc1ccccc21)Nc1ccccc1
- IC50 (A549): 8.15 µM
- IC50 (MCF7): 12 µM
- IC50 (HT-29): 4.74 µM

SMILES: O=C1CC2(CCCCC2)Oc2c1ccc1ccccc21
- IC50 (A549): 10.6 µM
- IC50 (MCF7): 10.7 µM
- IC50 (HT-29): 6.15 µM

SMILES: S=C(N/N=C1\CC2(CCCCC2)Oc2c1ccc1ccccc21)NC1CCCCC1
- IC50 (A549): 9.14 µM
- IC50 (MCF7): 15.1 µM
- IC50 (HT-29): 7.44 µM

SMILES: CSC(=S)N/N=C1\CC2(CCCCC2)Oc2c1ccc1ccccc21
- IC50 (A549): 3.99 µM
- IC50 (MCF7): 5.1 µM
- IC50 (HT-29): 4.13 µM
- IC50 [1]: > 40 µM

SMILES: O=C1Nc2ccccc2/C1=N/N=C1\CC2(CCCCC2)Oc2c1ccc1ccccc21
- IC50 (A549): 11.1 µM
- IC50 (MCF7): 5.11 µM
- IC50 (HT-29): 7.67 µM
- IC50 [1]: > 40 µM

SMILES: O=C(N/N=C1\CC2(CCCCC2)Oc2c1ccc1ccccc21)Nc1ccc(Cl)cc1
- IC50 (A549): 9.54 µM
- IC50 (MCF7): 15 µM
- IC50 (HT-29): 7.37 µM

SMILES: CN1CCN(C(=S)N/N=C2\CC3(CCCCC3)Oc3c2ccc2ccccc32)CC1
- IC50 (A549): 10.6 µM
- IC50 (MCF7): 11.7 µM
- IC50 (HT-29): 8.17 µM

SMILES: O=C1c2ccccc2C(=O)N1/N=C1\CC2(CCCCC2)Oc2c1ccc1ccccc21
- IC50 (A549): 12.4 µM
- IC50 (MCF7): 12.1 µM
- IC50 (HT-29): 8.34 µM

SMILES: CNC(=O)c1cc(Oc2ccc(NC(=O)Nc3ccc(Cl)c(C(F)(F)F)c3)cc2)ccn1 [SORAFENIB]
- IC50 (A549): 6.21 µM
- IC50 (MCF7): 3.64 µM
- IC50 (HT-29): 3.97 µM
- IC50 [1]: > 40 µM

SMILES: N/N=C1\CC2(CCCCC2)Oc2c1ccc1ccccc21
- IC50 (A549): 12.9 µM
- IC50 (MCF7): 9.74 µM
- IC50 (HT-29): 9.97 µM

SMILES: S=C(N/N=C1\CC2(CCCCC2)Oc2c1ccc1ccccc21)N1CCNCC1
- IC50 (A549): 12 µM
- IC50 (MCF7): 14.2 µM
- IC50 (HT-29): 8.34 µM

SMILES: Cc1ccc(NC(=O)N/N=C2\CC3(CCCCC3)Oc3c2ccc2ccccc32)cc1
- IC50 (A549): 8.35 µM
- IC50 (MCF7): 9.07 µM
- IC50 (HT-29): 7.09 µM

SMILES: CC[C@]1(O)C[C@H]2CN(CCc3c([nH]c4ccccc34)[C@@](C(=O)OC)(c3cc4c(cc3OC)N(C=O)[C@H]3[C@@](O)(C(=O)OC)[C@H](OC(C)=O)[C@]5(CC)C=CCN6CC[C@]43[C@@H]65)C2)C1
- Activity (Sus scrofa): 747 a.u.

SMILES: CC(=O)O[C@@]12CO[C@@H]1C[C@H](O)[C@@]1(C)C(=O)[C@H](O)C3=C(C)[C@@H](OC(=O)[C@H](O)[C@@H](NC(=O)OC(C)(C)C)c4ccccc4)C[C@@](O)([C@@H](OC(=O)c4ccccc4)[C@H]21)C3(C)C
- Activity (Sus scrofa): 4820 a.u.

SMILES: S=C(N/N=C1\CC2(CCCCC2)Oc2c1ccc1ccccc21)N1CCOCC1
- IC50 (A549): 10.1 µM
- IC50 (MCF7): 11.9 µM
- IC50 (HT-29): 9.31 µM

SMILES: C#Cc1cccc(Nc2ncnc3cc(OCCOC)c(OCCOC)cc23)c1 [ERLOTINIB]
- IC50 (A549): 17.3 µM
- IC50 (MCF7): > 20 µM
- IC50 (HT-29): > 20 µM
